Each structure is given as a SMILES string.

One series has as its target K‐Ras wild type protein (Homo sapiens, UniProt P01116). Briefly: Nucleotide exchange assay. The format is biochemical. An outline of the steps:
(§1)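 SOS1 (final 30.2 nM for G12D, 4.6 nM for wild type) and GTP (1 μM final) follow. Incubated overnight at room temperature, then GDP detection reagent for 1 h. Luminescence read; IC50 from sigmoidal curves.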

The target of the next series is K‐Ras(G12D) (Homo sapiens, UniProt P01116, G12D). Briefly: Nucleotide exchange assay. In kind it is biochemical. An outline of the steps:
as §1

The subject of the next series is NCI‐H441 (G12 V). Briefly: CellTiter-Glo cell viability assay, NCI-H441. The format is cell-based. As to conditions: Homo sapiens, NCI-H441, 72 h, read-out: Cellular activity IC50, NCI‐H441 (G12 V). In a few lines: (§2)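 Cells seeded, then held 24 h at 37 °C/5 % CO2 before test compound in DMSO was added at various concentrations. Plates were incubated a further 72 h at 37 °C, 5 % CO2, humidified. Controls were DMSO vehicle and 10 μM staurosporine. CellTiter-Glo reagent was added at equal volume to the medium, then 2 min shaking and 10 min at room temperature before luminescence (ATP) reading. IC50 from dose-response fit; plates accepted only if Z' ≥0.5, from 16 control values each.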

Another series deals with HCT15 (G13D). Put plainly: CellTiter-Glo cell viability assay, HCT15. The format is cell-based. As to conditions: Homo sapiens, HCT-15, 72 h, read-out: Cellular activity IC50, HCT15 (G13D). An outline of the steps: as §2
Series [1] is described as follows: Control assay for nucleotide exchange assay. As to conditions: 3 mM compound; percent of control.
For series [2] the following is noted: cited from earlier work.
The subject of another series is H358 (G12 C). Put plainly: CellTiter-Glo cell viability assay, H358. In kind it is cell-based. As to conditions: Homo sapiens, NCI-H358, 72 h, read-out: Cellular activity IC50, H358 (G12 C). In a few lines:
as §2

A further series concerns SNU‐1 (G12D). Put plainly: CellTiter-Glo cell viability assay, SNU-1. In kind it is cell-based. As to conditions: Homo sapiens, SNU1, 72 h, read-out: Cellular activity IC50, SNU‐1 (G12D). In a few lines: as §2
The test system of a further series is A549 (G12S). Put plainly: CellTiter-Glo cell viability assay, A549. The format is cell-based. The settings on record: Homo sapiens, A549, 72 h, read-out: Cellular activity IC50, A549 (G12S). An outline of the steps:
as §2

Series [3] is described as follows: Stability in cell culture medium. In kind it is in vitro ADME. The settings on record: 24 h.
The next series deals with pErk in SNU‐1 cells. Briefly: HTRF assay of downstream phosphorylation, pErk in SNU-1. In kind it is cell-based. As to conditions: Homo sapiens, SNU1, read-out: pErk IC50. In a few lines: (§3)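 Test compound was given as a 3-fold 8-point series, top 330 μM final, 1 % DMSO, for 1 h. EGF at 3 nM final was then added for 15 min. Cells were lysed 30 min at room temperature. TR-FRET antibody detection followed after 20 h at room temperature; read-out gave IC50.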

The next series relates to pAkt in SNU‐1 cells. Put plainly: HTRF assay of downstream phosphorylation, pAkt in SNU-1. The format is cell-based. As to conditions: Homo sapiens, SNU1, read-out: pAkt IC50. In a few lines: as §3
For another series, the system named is tErk in SNU‐1 cells. Briefly: HTRF assay, tErk in SNU-1. The format is cell-based. The settings on record: Homo sapiens, SNU1, read-out: tErk IC50. In a few lines: as §3
The next series has as its target (GDP)K‐Ras4B (Homo sapiens, UniProt P01116). Put plainly: MST. In kind it is binding.
For a further series, the system named is pAkt in A375 cells. Put plainly: HTRF assay of downstream phosphorylation, pAkt in A375. In kind it is cell-based. The settings on record: Homo sapiens, A-375, read-out: pAkt IC50.
A further series concerns tAkt in A375 cells. Put plainly: HTRF assay, tAkt in A375. In kind it is cell-based. As to conditions: Homo sapiens, A-375, read-out: tAkt IC50.
The next series has as its system pErk in A375 cells. Put plainly: HTRF assay of downstream phosphorylation, pErk in A375. In kind it is cell-based. The settings on record: Homo sapiens, A-375, read-out: pErk IC50.
Another series has as its system tErk in A375 cells. Briefly: HTRF assay, tErk in A375. As to conditions: Homo sapiens, A-375, read-out: tErk IC50. In kind it is cell-based.
The nature of series [4]: Stability in human plasma solution. In kind it is in vitro ADME. As to conditions: over 24 h.
The target in the next series is (GTP)K‐Ras4B (Homo sapiens, UniProt P01116). Briefly: MST. In kind it is binding.
(GTP)K‐Ras4B, sequence (P01116 1-188 isoform P01116-2): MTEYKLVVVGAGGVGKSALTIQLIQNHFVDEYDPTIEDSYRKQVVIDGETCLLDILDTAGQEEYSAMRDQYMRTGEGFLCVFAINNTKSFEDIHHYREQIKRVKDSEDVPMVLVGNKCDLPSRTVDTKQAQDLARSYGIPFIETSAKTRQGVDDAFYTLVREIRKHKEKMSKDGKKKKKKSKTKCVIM
For another series, the system named is tAkt in SNU‐1 cells. Put plainly: HTRF assay, tAkt in SNU-1. As to conditions: Homo sapiens, SNU1, read-out: tAkt IC50. In kind it is cell-based. An outline of the steps: as §3
The target of another series is K‐Ras4B (Homo sapiens, UniProt P01116). Put plainly: NMR titration experiments. In kind it is binding. An outline of the steps:
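GDP-bound K-Ras4B was titrated with test compound and followed by NMR chemical shift perturbation; KD derived from the titration.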

K‐Ras(G12D), sequence (P01116 1-188 isoform P01116-2 G12D): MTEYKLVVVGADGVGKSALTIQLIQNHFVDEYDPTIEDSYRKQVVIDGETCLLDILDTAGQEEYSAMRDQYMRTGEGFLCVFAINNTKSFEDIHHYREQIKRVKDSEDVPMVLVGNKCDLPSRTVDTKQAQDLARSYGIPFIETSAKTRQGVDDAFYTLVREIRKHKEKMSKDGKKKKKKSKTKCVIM
K‐Ras wild type protein, sequence (P01116 1-188 isoform P01116-2): as the sequence (P01116 1-188 isoform P01116-2) above
(GDP)K‐Ras4B, sequence (P01116 1-188 isoform P01116-2): as above
K‐Ras4B, sequence (P01116 1-188 isoform P01116-2): as above

Regarding `O=[N+]([O-])c1ccc(NN=C(c2ccc(O)cc2)c2ccc(O)cc2)c([N+](=O)[O-])c1` [7 a, 4,4′‐((2‐(2,4‐Dinitrophenyl)hydrazinylidene)methylene)diphenol], the IC50 was found to be 306 ± 49 µM against K‐Ras wild type protein; 236 ± 46 µM on K‐Ras(G12D); 22.8 ± 4.2 µM in the series on NCI‐H441 (G12 V); 18.9 ± 0.6 µM with HCT15 (G13D); 20.9 ± 0.8 µM in the series with H358 (G12 C); 16.7 ± 1.2 µM with SNU‐1 (G12D). The concentration for half-maximal inhibition (IC50) in the series with A549 (G12S) is 16.1 ± 1.5 µM. In series [1], the “WT %CRTL (3 mM)” value was determined as 26%. The tolerability result in series [2] was “well tolerated”.

On to `Oc1ccc(C(=NOCc2ccccc2)c2ccc(O)cc2)cc1` [compound 11, Bis(4‐hydroxyphenyl)methanone‐O‐benzyl oxime], for which the “stability in cell culture medium” value in series [3] was “completely stable”. For the same molecule, the IC50 on K‐Ras wild type protein worked out at 1330 ± 343 µM; at K‐Ras(G12D) it was 431 ± 22 µM; with pErk in SNU‐1 cells it was 218 µM; in the series with pAkt in SNU‐1 cells, 47.7 µM; with NCI‐H441 (G12 V), 62.2 ± 4.8 µM; with HCT15 (G13D), 43.9 ± 1.8 µM. Also, the IC50 is more than 1000 µM in the series with tErk in SNU‐1 cells; more than 1000 µM with pAkt in A375 cells; 749 µM with tAkt in A375 cells; 58.6 ± 0.5 µM in the series on H358 (G12 C); 48.8 µM in the series on pErk in A375 cells; 41.7 ± 4.2 µM with SNU‐1 (G12D). Moreover, the 50% inhibitory concentration (IC50) with A549 (G12S) was determined as 54.3 ± 3.6 µM; in the series on tErk in A375 cells it was 77.2 µM; in the series with tAkt in SNU‐1 cells, 475 µM. Also, the “WT %CRTL (3 mM)” value in [1] is given as 98%. Further, the Kd at (GDP)K‐Ras4B worked out at 89 µM; at (GTP)K‐Ras4B, 602 µM. The “stability in human plasma solution” value in series [4] is recorded as 92%.

Regarding `O=C(c1nc2cccc(O)c2[nH]1)c1cc2cccc(O)c2o1` [compound 12, (7‐Hydroxy‐1H‐benzimidazol‐2‐yl)‐(7‐hydroxybenzofuran‐2‐yl)methanon], the concentration for half-maximal inhibition (IC50) on K‐Ras wild type protein is 1100 ± 381 µM; at K‐Ras(G12D), 340 ± 72 µM; with NCI‐H441 (G12 V) it was 47.4 ± 3 µM; in the series on HCT15 (G13D) it was 37.7 ± 0.4 µM; with H358 (G12 C), 37.7 ± 1.3 µM; in the series on SNU‐1 (G12D), 34.5 ± 2.1 µM. Besides, the IC50 in the series with A549 (G12S) was 45.3 ± 1.5 µM. Moreover, in series [1], the “WT %CRTL (3 mM)” value came to 75%. Moreover, the figures for the dissociation constant Kd at (GDP)K‐Ras4B, on K‐Ras4B and at (GTP)K‐Ras4B were 59 µM, 500 ± 100 µM and 34 µM, respectively. Further, the “fold stronger binding to K‐Ras4B than DHBP” value on K‐Ras4B (NMR titration KD ratio versus DHBP) stood at 18 fold.
